Assay results from different studies.
Compare with care: the assays were run in different laboratories.
Target: Calcium/calmodulin-dependent protein kinase type II subunit gamma (CAMK2G, Homo sapiens, UniProt Q13555)

| Structure (SMILES) | test | setting | remaining binding [%] |
| --- | --- | --- | --- |
| CCCOc1ccc([C@H]2[C@H](C(=O)O)[C@@H](c3ccc4c(c3)OCO4)CN2CC(=O)Nc2c(CC)cccc2CC)cc1 | cell-free assay, competition with immobilised ligand | 1 µM | 95 |
| CN(C)c1ncc(F)c(-c2cnn3ncccc23)n1 | binding | 1 µM | 90 |
| COc1cnc(Nc2cccc(S(N)(=O)=O)c2)nc1N1CCN(c2ccccc2)C(=O)C1 | binding, competition with immobilised ligand | 1 µM | 100 |
| O=C(NCCCN1CCOCC1)c1ccc(Nc2ncc(Cl)c(-c3ccc(Cl)s3)n2)cc1 | binding, competition with immobilised ligand | 1 µM | 77 |
| COc1ccnn2ncc(-c3ccnc(N(C)C)n3)c12 | binding | 1 µM | 100 |
| C[C@@H](c1ccc(-n2cnc3c(N)ncnc32)cc1)N1CCc2nn(C)c(Cc3ccccc3)c2C1=O | binding, competition with immobilised ligand | 0.1 µM | 94 |
| CN(C)c1nccc(-c2cnc3ncccn23)n1 | binding | 1 µM | 100 |
| O=C(NCCCN1CCOCC1)c1ccc(Nc2nccc(-c3cc4ccccc4s3)n2)cc1 | binding, competition with immobilised ligand | 1 µM | 90 |
| Cc1cnn2ncc(-c3ccnc(N(C)C)n3)c2c1 | binding | 1 µM | 64 |
| O=C(Nc1c[nH]nc1C(=O)NC1CCNCC1)c1cc(F)cc(F)c1 | binding, competition with immobilised ligand | 1 µM | 100 |
| CO[C@H]1CC[C@H](CNc2ccc(S(=O)(=O)NC(=O)c3ccc(N4CCN(CC5=C(c6ccc(Cl)cc6)CC(C)(C)CC5)CC4)cc3Oc3cnc4[nH]ccc4c3)cc2[N+](=O)[O-])CC1 | cell-free assay, competition with immobilised ligand | 1 µM | 75 |
| CN(c1nccc(-c2cnn3ncccc23)n1)C1CC1 | binding | 1 µM | 100 |
| CCOC(=O)c1cc2cc(-c3cc(C(=O)NCc4ccc(C(=O)O)cc4)nn3C)ccc2[nH]1 | cell-free assay, competition with immobilised ligand | 0.1 µM | 100 |
| FC(F)(F)Oc1cccc(-c2cnc3ccc(-c4ccncc4)nn23)c1 | cell-free assay, competition with immobilised ligand | 5 µM | 39 |
| CN(C)C(=O)Cn1cc(-c2nc([C@@](C)(c3ccc(-c4cnc(N)nc4)cc3)C3CC3)no2)cn1 | cell-free assay, competition with immobilised ligand | 1 µM | 100 |
| O=C(c1ccc(Nc2ncc(Cl)c(-c3ccc(Cl)s3)n2)cc1)N1CCC(N2CCCC2)CC1 | binding, competition with immobilised ligand | 1 µM | 80 |
| Cc1cc(-n2nc(Cc3cc(F)cc(C(F)(F)F)c3)nc2C)ccc1C(N)=O | cell-free assay, competition with immobilised ligand | 1 µM | 100 |
| N[C@@H]1CCN(c2nccc(-c3cnn4ncccc34)n2)C1 | binding | 1 µM | 100 |
| CCS(=O)(=O)c1cc2cc(C[C@](O)(CC(C)(C)c3ccc(F)cc3C(N)=O)C(F)(F)F)[nH]c2cn1 | cell-free assay, competition with immobilised ligand | 1 µM | 100 |
| C=CC(=O)N1CCC(C(=O)NCC(=O)N2CCN(c3nc(-c4cnc(N)nc4C(F)F)nc(N4CCOCC4)n3)CC2)CC1 | binding, competition with immobilised ligand | 1 µM | 100 |
